Experimental data from ChEMBL document CHEMBL1159325, “Pseudoirroratin A, a new cytotoxic ent-kaurene diterpene from Isodon pseudo-irrorata” (J Nat Prod, 2002).

How the values were obtained:
Type in all cases: functional, cell-based
Lu1 = assay: Cytotoxicity against human Lu1 cells by MTT assay
Method in brief: (§1)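 Cytotoxicity was run on human cell lines (Lu1, SW626, LNCaP, KB, and the HOG.R5 reporter line derived from parental HOS cells) following a previously established protocol. Camptothecin served as the positive control, and results were expressed as IC50.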

SW626 = assay: Cytotoxicity against human SW626 cells by MTT assay; method in brief: as §1
KB = assay: Cytotoxicity against human KB cells by MTT assay; method in brief: as §1
[1] = Cytotoxicity against human HOG.R5 cells by MTT assay; method in brief: as §1
LNCaP = assay: Cytotoxicity against human LNCAP cells by MTT assay; method in brief: as §1
HOS = assay: Cytotoxicity against human HOS cells by MTT assay

Structure (SMILES) | IC50 (Lu1) [nM] | IC50 (SW626) [nM] | IC50 (KB) [nM] | IC50 [1] [nM] | IC50 (LNCaP) [nM] | IC50 (HOS) [nM]
CC[C@@]1(O)C(=O)OCc2c1cc1n(c2=O)Cc2cc3ccccc3nc2-1 [CAMPTOTHECIN] | 28.7 | 28.7 | 28.7 | 28.7 | 86.1 | –
C=C1C(=O)[C@]23[C@H](O)C[C@@H]4C(C)(C)CCC[C@]45CO[C@](O)(C[C@@H]1[C@H]2O)[C@@H]53 [PSEUDOIRRORATIN A] | 750 | 570 | 2590 | – | 2590 | 1440
